Results taken from ChEMBL document CHEMBL3425411, “Synthesis of β-Carboline-Based N-Heterocyclic Carbenes and Their Antiproliferative and Antimetastatic Activities against Human Breast Cancer Cells” (J Med Chem, 2015).
Active and inactive are the calls of the source. The calls are words filed in the database; no cut-off is given here.

Legend:
[1] = test system: MDA-MB-231; test: Cytotoxicity against human MDA-MB-231 cells assessed as growth inhibition after 24 to 72 hrs by MTT assay; assay type: functional, cell-based
Procedure, shortened: (§1)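 About 5000 cells/well were grown 24 h in RPMI-1640 with 10% FBS, then given fresh medium with compound at various concentrations (from 10 mM DMSO stocks) for 24, 48 and 72 h. MTT (5 mg/mL stock) was added for 2 h and formazan dissolved in DMSO. Absorbance was read at 595 nm and expressed as percent proliferation versus DMSO control.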

[2] = test system: MCF7; test: Cytotoxicity against human MCF7 cells assessed as growth inhibition after 24 to 72 hrs by MTT assay; assay type: functional, cell-based; procedure, shortened: as §1
[3] = test system: MDA-MB-468; test: Cytotoxicity against human MDA-MB-468 cells assessed as growth inhibition after 24 to 72 hrs by MTT assay; assay type: functional, cell-based; procedure, shortened: as §1
[4] = Cytotoxicity against human H1299 cells assessed as growth inhibition after 24 to 72 hrs by MTT assay; assay type: functional, cell-based; settings: NCI-H1299; procedure, shortened: as §1
[5] = test system: MDA-MB-231; test: Induction of apoptosis in human MDA-MB-231 cells assessed as early apoptotic cells at 2.5 uM after 24 hrs by annexin V-propidium iodide/Alexa Fluor 488 staining-based flow cytometric analysis (reference value: 4.05 to 4.68%); assay type: functional
[6] = test system: MDA-MB-231; test: Induction of apoptosis in human MDA-MB-231 cells assessed as early apoptotic cells at 5 uM after 24 hrs by annexin V-propidium iodide/Alexa Fluor 488 staining-based flow cytometric analysis (reference value: 4.05 to 4.68%); assay type: functional
[7] = test system: MDA-MB-231; test: Induction of apoptosis in human MDA-MB-231 cells assessed as early apoptotic cells at 7.5 uM after 24 hrs by annexin V-propidium iodide/Alexa Fluor 488 staining-based flow cytometric analysis (reference value: 4.05 to 4.68%); assay type: functional
[8] = test system: MDA-MB-231; test: Induction of apoptosis in human MDA-MB-231 cells assessed as early apoptotic cells at 10 uM after 24 hrs by annexin V-propidium iodide/Alexa Fluor 488 staining-based flow cytometric analysis (reference value: 4.05 to 4.68%); assay type: functional
[9] = test system: MDA-MB-231; test: Induction of apoptosis in human MDA-MB-231 cells assessed as late apoptotic cells at 2.5 uM after 24 hrs by annexin V-propidium iodide/Alexa Fluor 488 staining-based flow cytometric analysis (reference value: 2.08 to 3.78%); assay type: functional
Procedure, shortened: (§2)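 MDA-MB-231 cells, about 2 × 10⁵ per well, seeded in triplicate and treated for 24 h in RPMI-1640 with 10% FBS. Stained with Alexa Fluor 488 annexin V and propidium iodide, then read by flow cytometry. AV+/PI+ events were counted as late apoptotic and reported as percentage of cells relative to control. Three independent experiments, mean ± SEM.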

[10] = test system: MDA-MB-231; test: Induction of apoptosis in human MDA-MB-231 cells assessed as late apoptotic cells at 5 uM after 24 hrs by annexin V-propidium iodide/Alexa Fluor 488 staining-based flow cytometric analysis (reference value: 2.08 to 3.78%); assay type: functional; procedure, shortened: as §2
[11] = test system: MDA-MB-231; test: Induction of apoptosis in human MDA-MB-231 cells assessed as late apoptotic cells at 7.5 uM after 24 hrs by annexin V-propidium iodide/Alexa Fluor 488 staining-based flow cytometric analysis (reference value: 2.08 to 3.78%); assay type: functional; procedure, shortened: as §2
[12] = test system: MDA-MB-231; test: Induction of apoptosis in human MDA-MB-231 cells after 24 hrs by annexin V-propidium iodide/Alexa Fluor 488 staining-based flow cytometric analysis; assay type: functional, cell-based
[13] = test system: MDA-MB-231; test: Induction of apoptosis in human MDA-MB-231 cells assessed as depolarization of mitochondrial membrane potential after 24 hrs by JC-1 staining-based flow cytometric analysis; assay type: functional, cell-based
Procedure, shortened: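 Cells were seeded in 60 mm dishes, grown 24 h, then treated with compound for 24 h. Cells were stained with JC-1 and analysed by flow cytometry. Depolarization was read as green-only cells and as a fall in red/green fluorescence ratio, normalized to control. Three independent experiments, mean ± SEM.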

[14] = test system: MDA-MB-231; test: Cell cycle arrest in human MDA-MB-231 cells assessed as accumulation at S phase at 2.5 uM after 24 hrs by propidium iodide staining-based flow cytometric analysis (reference value: 32.5 to 34.7%); assay type: functional
[15] = test system: MDA-MB-231; test: Cell cycle arrest in human MDA-MB-231 cells assessed as accumulation at G2/M phase at 2.5 uM after 24 hrs by propidium iodide staining-based flow cytometric analysis (reference value: 18.2 to 23.1%); assay type: functional
[16] = test system: MDA-MB-231; test: Cell cycle arrest in human MDA-MB-231 cells assessed as accumulation at G0/G1 phase at 5 uM after 24 hrs by propidium iodide staining-based flow cytometric analysis (reference value: 44.3 to 47.1%); assay type: functional
[17] = test system: MDA-MB-231; test: Cell cycle arrest in human MDA-MB-231 cells assessed as accumulation at S phase at 5 uM after 24 hrs by propidium iodide staining-based flow cytometric analysis (reference value: 32.5 to 34.7%); assay type: functional
[18] = test system: MDA-MB-231; test: Cell cycle arrest in human MDA-MB-231 cells assessed as accumulation at G2/M phase at 5 uM after 24 hrs by propidium iodide staining-based flow cytometric analysis (reference value: 18.2 to 23.1%); assay type: functional
[19] = test system: MDA-MB-231; test: Cell cycle arrest in human MDA-MB-231 cells assessed as accumulation at G0/G1 phase at 7.5 uM after 24 hrs by propidium iodide staining-based flow cytometric analysis (reference value: 44.3 to 47.1%); assay type: functional
[20] = test system: MDA-MB-231; test: Cell cycle arrest in human MDA-MB-231 cells assessed as accumulation at S phase at 7.5 uM after 24 hrs by propidium iodide staining-based flow cytometric analysis (reference value: 32.5 to 34.7%); assay type: functional
[21] = test system: MDA-MB-231; test: Cell cycle arrest in human MDA-MB-231 cells assessed as accumulation at G2/M phase at 7.5 uM after 24 hrs by propidium iodide staining-based flow cytometric analysis (reference value: 18.2 to 23.1%); assay type: functional
[22] = test system: MDA-MB-231; test: Cell cycle arrest in human MDA-MB-231 cells assessed as accumulation at G2/M phase after 24 hrs by propidium iodide staining-based flow cytometric analysis; assay type: functional
[23] = test system: 4T1; test: Antitumor activity against mouse 4T1 cells allografted in Balb/c mouse assessed as tumor growth inhibition at 10 mg/kg, po administered every alternative day for 5 weeks measured twice a week during compound dosing relative to control; assay type: functional
Procedure, shortened: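 4T1 cells (7 × 10⁵) were injected into the second right mammary fat pad of 8-week-old female Balb/c mice, with a booster of about 5 × 10⁵ cells 4 days later. One week after the booster, dosing began at 10 mg/kg by oral gavage on alternate days for 5 weeks (n = 6). Controls received vehicle. Tumor size and body weight were measured twice weekly.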

[24] = test system: Mus musculus; test: Toxicity in Balb/c mouse allografted with mouse 4T1 cells assessed as reduction in body weight at 10 mg/kg, po administered every alternative day for 5 weeks measured twice a week during compound dosing; assay type: organism-based; design: dose 10 mg/kg, route oral; settings: in vivo, 840 h
Procedure, shortened: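 Female Balb/c mice, 8 weeks old, given 7 × 10⁵ 4T1 cells into the second right mammary fat pad, plus a booster of about 5 × 10⁵ cells after 4 days. One week later, 10 mg/kg by oral gavage on alternate days for 5 weeks, n = 6. Vehicle-dosed controls. Body weight and tumour size measured twice weekly.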

[25] = test system: MDA-MB-231; test: Antimigratory activity against human MDA-MB-231 cells at >= 2.5 uM after 48 hrs by transwell assay

Compound | IC50 [1] [µM] | IC50 [2] [µM] | IC50 [3] [µM] | IC50 [4] [µM] | Activity [5] [%] | Activity [6] [%] | Activity [7] [%] | Activity [8] [%] | Activity [9] [%] | Activity [10] [%] | Activity [11] [%] | Activity [12] | Activity [13] | Activity [14] [%] | Activity [15] [%] | Activity [16] [%] | Activity [17] [%] | Activity [18] [%] | Activity [19] [%] | Activity [20] [%] | also measured
COC(=O)c1cc2c3ccccc3[nH]c2c2cn(-c3ccc(C(F)(F)F)cc3)c[n+]12.[Cl-] | 7.98 | 14.2 | 11.1 | 4.48 | 4.4 | 5.23 | 9.28 | 14.3 | 2.87 | 2.31 | 9.02 | Dose-dependent effect | Dose-dependent effect | 26.7 | 22.8 | 45.3 | 19 | 35.5 | 34.1 | 27.6 | Activity [21]: 38.2%; Activity [22]: Dose-dependent effect; inhibition in vivo at 10 mg/kg ([23]; 4T1, 840 h, read-out: TGI): 20%; Activity [24]: Non-toxic; Activity [25]: Active
COC(=O)c1cc2c3ccccc3[nH]c2c2cn(-c3ccc(F)cc3Cl)c[n+]12.[Cl-] | 4.49 | 6.8 | 5.94 | 5.13 | 2.21 | 4.72 | 12.14 | 14.4 | 1.16 | 3.26 | 7.04 | Dose-dependent effect | Dose-dependent effect | 29.8 | 23.4 | 46.6 | 21.8 | 33.9 | 31.1 | 28.22 | Activity [21]: 40.6%; Activity [22]: Dose-dependent effect; TGI [23]: inactive; Activity [24]: Non-toxic; Activity [25]: Active
COC(=O)c1cc2c3ccccc3[nH]c2c2cn(-c3ccc(C)cc3Br)c[n+]12.[Cl-] | 7.28 | 6.9 | 5.78 | 7.8 | 5.42 | 6.93 | 24.22 | 55.63 | 3.49 | 4.06 | 16.58 | Dose-dependent effect | Dose-dependent effect | 19.5 | 23.6 | 47.3 | 17.9 | 34.7 | 43 | 24.4 | Activity [21]: 32.5%; Activity [22]: Dose-dependent effect; TGI [23]: inactive; Activity [24]: Non-toxic; Activity [25]: Active
